These results are taken from ChEMBL document CHEMBL4359895, “Discovery and biological evaluation of darolutamide derivatives as inhibitors and down-regulators of wild-type AR and the mutants” (Eur J Med Chem, 2019).

Values after ≈ are worked out from the molar mass of the structure shown. Active and inactive are the calls of the source. The rule behind the calls is not given here.

For data set [1], the system named is LNCaP. Put plainly: Antiproliferative activity against human LNCAP expressing AR assessed as reduction in cell viability incubated for 6 days by CCK-8 assay. The class given is functional, cell-based. Particulars: 144 h. The gist of the method: (§1)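 Cell proliferation assay run on LNCaP/AR, VCaP, 22Rv1, PC-3 and L-02 cells, with PC-3 and L-02 serving as AR-independent toxicity controls. IC50 fitted in GraphPad Prism 5 as the mean of at least two experiments, each in duplicate. Deviations under 35%.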

Data set [2] relates to VCaP. Nature of the data set: Antiproliferative activity against human VCaP expressing AR assessed as reduction in cell viability incubated for 6 days by CCK-8 assay. The class given is functional, cell-based. As to conditions: 144 h. The gist of the method: as §1
In general terms: Tetrazolium assays rely on reduction of a dye to a coloured formazan, in cell work by metabolically active cells.

The test system of the next data set is CWR22R. Put plainly: Antiproliferative activity against human 22Rv1 expressing AR assessed as reduction in cell viability incubated for 6 days by CCK-8 assay. In kind it is functional, cell-based. Particulars: 22Rv1, 144 h. The gist of the method:
as §1

The test system of the next data set is PC-3. Nature of the data set: Cytotoxicity against human PC3 assessed as reduction in cell viability incubated for 6 days by CCK-8 assay. In kind it is cell-based. Particulars: PC-3, 144 h. The essentials: as §1
Data set [3] addresses T1, Androgen receptor (Homo sapiens) (UniProt P10275).
T1 sequence (whole entry): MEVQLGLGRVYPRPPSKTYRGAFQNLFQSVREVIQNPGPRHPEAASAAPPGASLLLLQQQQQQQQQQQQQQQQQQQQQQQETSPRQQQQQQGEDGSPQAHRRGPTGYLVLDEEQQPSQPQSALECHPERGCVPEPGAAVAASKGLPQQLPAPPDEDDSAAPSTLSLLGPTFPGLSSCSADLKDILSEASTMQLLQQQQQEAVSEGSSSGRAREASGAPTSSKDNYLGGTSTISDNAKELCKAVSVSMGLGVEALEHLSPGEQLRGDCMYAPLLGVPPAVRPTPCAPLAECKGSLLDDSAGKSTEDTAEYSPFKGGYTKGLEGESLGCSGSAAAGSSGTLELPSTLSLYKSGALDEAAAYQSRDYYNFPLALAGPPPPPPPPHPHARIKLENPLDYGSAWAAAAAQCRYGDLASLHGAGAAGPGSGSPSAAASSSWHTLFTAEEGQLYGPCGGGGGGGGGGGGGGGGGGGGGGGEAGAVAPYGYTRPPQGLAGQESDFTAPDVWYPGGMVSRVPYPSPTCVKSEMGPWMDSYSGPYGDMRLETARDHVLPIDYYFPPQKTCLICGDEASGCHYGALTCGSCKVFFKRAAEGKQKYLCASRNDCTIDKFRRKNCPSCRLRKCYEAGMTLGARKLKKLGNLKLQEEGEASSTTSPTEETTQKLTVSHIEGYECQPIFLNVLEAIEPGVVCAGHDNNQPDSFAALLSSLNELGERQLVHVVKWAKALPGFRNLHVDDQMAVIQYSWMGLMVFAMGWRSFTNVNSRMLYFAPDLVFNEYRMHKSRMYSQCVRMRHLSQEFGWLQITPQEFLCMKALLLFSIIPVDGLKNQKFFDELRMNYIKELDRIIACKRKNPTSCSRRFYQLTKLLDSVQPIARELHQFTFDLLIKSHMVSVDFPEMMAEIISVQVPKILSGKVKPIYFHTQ
Nature of the data set: Inhibition of AR in human HEK293 cells assessed as decrease in receptor transactivation at 10 uM incubated for 24 hrs by dual luciferase reporter gene assay. The class given is cell-based. The essentials: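 HEK 293 cells transiently co-transfected with wt-AR expression vector and an androgen-responsive luciferase reporter construct. Cells given 2 nM testosterone plus 10 µM test compound (final concentrations). Read-out by luciferase, mean ± SD, n = 3.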

The subject of another data set is L02. Put plainly: Cytotoxicity against human L02 assessed as reduction in cell viability incubated for 6 days by CCK-8 assay. In kind it is cell-based. Particulars: L02, 144 h. The essentials:
as §1

Data set [4] has as its target Bromodomain-containing protein 4 (Homo sapiens) (UniProt O60885). Nature of the data set: Inhibition of BRD4 (unknown origin) by alpha-screen assay. On the technique in general: Alpha assays give light when donor and acceptor beads are brought close together.
The test system of data set [5] is LNCaP. Put plainly: Inhibition of AR protein expression in human LNCAP cells at 20 uM incubated for 24 hrs by Western blot analysis. In kind it is functional, cell-based. The essentials:
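LNCaP cells treated with 20 µM compound or DMSO for 24 h. AR-full protein detected by western blot with tubulin as loading control, then quantified by ImageJ grayscale analysis.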
(A western blot detects proteins with antibodies after separation by electrophoresis.)

Data set [6] is described as follows: Solubility of compound in PBS incubated for 24 hrs by HPLC analysis. In kind it is physicochemical. The gist of the method: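 Solubility determined in PBS at 25 ℃ by the saturation shake-flask method. Quantified against calibration curves.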
Data set [7] in a line: Stability of compound in nutrient medium with fetal bovine serum and antibiotic incubated for 6 days by HPLC analysis. Particulars: 144 h.
Data set [8] relates to VCaP. Nature of the data set: Antiproliferative activity against human VCaP expressing AR assessed as reduction in cell viability at 30 uM incubated for 6 days by CCK-8 assay relative to control. As to conditions: 144 h, read-out: INH.
For data set [9], the system named is VCaP. Put plainly: Antitumor activity against castration-resistant human VCaP cells xenografted in BALB/c mouse assessed as tumor growth inhibition at 30 mg/kg, po administered for 40 days. In kind it is functional. Particulars: 960 h, read-out: TGI. The essentials:
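Castration-resistant VCaP xenografts grown in male BALB/c nude mice. Animals dosed once daily for 40 days alongside a vehicle group. Tumor volume tracked over time, with tumor weights taken at end. Reported as tumor growth inhibition, mean ± SEM, N = 8-9 per group.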

As to `CC(O)c1cccc(C(=O)N[C@@H](C)Cn2ccc(-c3ccc(C#N)c(Cl)c3)n2)c1` (stereo not given in full), the IC50 (as a rule, the point on the concentration scale where inhibition reaches its midpoint) with LNCaP [1] was 2.28 µM; in the data set with VCaP [2], 0.9 µM; in the data set on CWR22R, 20.1 µM; in the data set on PC-3, greater than 30 µM. Besides, the inhibition result in data set [3] is “Active”.

For `CC(O)c1cc(C(=O)N[C@@H](C)Cn2ccc(-c3ccc(C#N)c(Cl)c3)n2)n[nH]1` (stereo not given in full) [DAROLUTAMIDE], the IC50 with LNCaP [1] is 1.65 µM; in the data set with CWR22R it was greater than 30 µM; with PC-3, greater than 30 µM; in the data set on L02, greater than 30 µM. In addition, in data set [4], the inhibition result was “inactive”.

Regarding `CC(Cn1ccc(-c2ccc(C#N)c(Cl)c2)n1)C(=O)Nc1cccc(C(C)O)c1` (racemic), the IC50 in the data set on LNCaP [1] was 4.15 µM; in the data set on VCaP [2], greater than 30 µM; with PC-3, greater than 30 µM. Besides, the inhibition entry in data set [3] is “Active”.

On to `C[C@@H](Cn1ccc(-c2ccc(C#N)c(Cl)c2)n1)Nc1ncnc2ccccc12`, for which the IC50 in the data set on LNCaP [1] is 0.51 µM; with VCaP [2], 1.31 µM; in the data set on CWR22R, 4.36 µM; in the data set on PC-3 it was greater than 30 µM; in the data set with L02 it was 13 µM. For the same compound, the inhibition result (in [3]; in the data set on LNCaP [5]) was “Active” each time.

Regarding `CC(O)c1cc(C(=O)N[C@@H](C)Cn2ccc(-c3ccc(C#N)c(Cl)c3)n2)[nH]n1` (stereo not given in full) [DAROLUTAMIDE], in [6], the concentration in solution (solubility at 24 h) came to 223 µM (≈ 89 µg/mL). The Stability result in data set [7] is given as “Stable”.

Consider `C[C@@H](Cn1ccc(-c2ccc(C#N)c(Cl)c2)n1)Nc1cccnc1`, for which the IC50 in the data set with LNCaP [1] was 0.43 µM; in the data set on VCaP [2] it was greater than 30 µM; in the data set with CWR22R, 21.6 µM; in the data set with PC-3 it was greater than 30 µM; with L02, greater than 30 µM. Further, the inhibition entry in [3] was “Active”.

In the case of `CNC(=O)c1ccc(N2C(=S)N(c3ccc(C#N)c(C(F)(F)F)c3)C(=O)C2(C)C)cc1F` [ENZALUTAMIDE], the values for the IC50 in the data set with LNCaP [1], in the data set on CWR22R and in the data set with PC-3 were 0.19 µM, greater than 30 µM and greater than 30 µM, respectively. In addition, in the data set on VCaP [8], the inhibition at 30 µM came out at 50%. For the same compound, the inhibition result in data set [4] is “inactive”. Besides, the inhibition in vivo at 30 mg/kg with VCaP [9] amounted to 43%.
